Data taken from ChEMBL document CHEMBL1141231, “Discovery and development of a new class of potent, selective, orally active oxytocin receptor antagonists” (J Med Chem, 2005).
In brackets after ≈: the same amount, converted by molar mass. Where a SMILES comes first, the peptide text is derived from it. Bridges are numbered along the chain shown (N, C = ends). [ ]: non-standard residue; d: D form. Orn = NCCC[C@H](N)C(=O)O; Mpa = O=C(O)CCS

Key:
[1] = target: T1, Oxytocin receptor (Homo sapiens) (UniProt P30559); assay: Displacement of [125I]OVTA antagonist from human oxytocin receptor expressed in HEK293-EBNA cells at 10 uM; assay type: cell-based
T1 sequence (whole entry): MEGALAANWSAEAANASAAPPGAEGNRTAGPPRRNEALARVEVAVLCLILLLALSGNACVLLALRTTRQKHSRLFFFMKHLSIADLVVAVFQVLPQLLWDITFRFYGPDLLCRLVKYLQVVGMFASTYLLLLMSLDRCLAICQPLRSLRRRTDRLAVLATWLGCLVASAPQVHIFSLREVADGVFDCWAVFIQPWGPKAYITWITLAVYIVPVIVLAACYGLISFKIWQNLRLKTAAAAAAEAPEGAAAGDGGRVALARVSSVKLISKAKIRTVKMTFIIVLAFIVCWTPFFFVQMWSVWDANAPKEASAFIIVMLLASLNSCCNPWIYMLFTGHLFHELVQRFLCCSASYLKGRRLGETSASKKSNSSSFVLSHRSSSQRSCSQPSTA

[2] = target: T2, Vasopressin V1a receptor (Homo sapiens, UniProt P37288); conditions: HEK293-EBNA, at 10 µM
Target sequence in this assay (P37288 whole entry, looked up): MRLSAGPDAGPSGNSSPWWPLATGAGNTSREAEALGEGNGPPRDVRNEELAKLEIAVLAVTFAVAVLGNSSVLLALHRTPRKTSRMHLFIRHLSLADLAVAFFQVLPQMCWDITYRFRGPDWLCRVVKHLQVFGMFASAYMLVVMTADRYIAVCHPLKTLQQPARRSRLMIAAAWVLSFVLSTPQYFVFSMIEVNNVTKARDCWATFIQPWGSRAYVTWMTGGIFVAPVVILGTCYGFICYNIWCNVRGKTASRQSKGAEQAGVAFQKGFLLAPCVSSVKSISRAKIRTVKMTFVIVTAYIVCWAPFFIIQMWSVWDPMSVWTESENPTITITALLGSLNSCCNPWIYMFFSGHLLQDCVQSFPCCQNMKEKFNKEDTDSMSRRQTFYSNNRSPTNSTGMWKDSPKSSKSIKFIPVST

[3] = target: T3, Oxytocin receptor (Homo sapiens, UniProt P30559); assay: biochemical; assay type: cell-based, HEK293-EBNA
T3 sequence (P30559 whole entry): T1 sequence (whole entry)

[4] = target: T2, Vasopressin V1a receptor; assay: Displacement of [125I]LVA antagonist from human vasopressin 1a receptor expressed in HEK293-EBNA cells; assay type: cell-based
Target sequence in this assay (P37288 whole entry): as the sequence (P37288 whole entry, looked up) above

[5] = Dissociation constant of the compound; assay type: physicochemical
[6] = organism: Homo sapiens; assay: Selectivity for human vasopressin V1a receptor over human oxytocin receptor
[7] = Solubility in saline; assay type: physicochemical
[8] = Solubility in aqueous medium; assay type: physicochemical; conditions: aqueous medium; read-out: Solubility
[9] = Stability of compound in presence of rat liver microsomes; assay type: ADME
Summary of the method: (§1)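 Liver microsomes (human or rat) at final […] in 0.1 M phosphate pH 7.4 with compound at final 40 µM (1% DMSO), preincubated at 37 °C; reaction started with 1 mM NADPH; stopped with cold acetonitrile at 0, 20 and 60 min.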

[10] = target: T4, Oxytocin receptor (Rattus norvegicus, UniProt P70536); assay: Displacement of [125I]OVTA antagonist from rat oxytocin receptor expressed in HEK293-EBNA cells; assay type: cell-based
T4 sequence (P70536 whole entry): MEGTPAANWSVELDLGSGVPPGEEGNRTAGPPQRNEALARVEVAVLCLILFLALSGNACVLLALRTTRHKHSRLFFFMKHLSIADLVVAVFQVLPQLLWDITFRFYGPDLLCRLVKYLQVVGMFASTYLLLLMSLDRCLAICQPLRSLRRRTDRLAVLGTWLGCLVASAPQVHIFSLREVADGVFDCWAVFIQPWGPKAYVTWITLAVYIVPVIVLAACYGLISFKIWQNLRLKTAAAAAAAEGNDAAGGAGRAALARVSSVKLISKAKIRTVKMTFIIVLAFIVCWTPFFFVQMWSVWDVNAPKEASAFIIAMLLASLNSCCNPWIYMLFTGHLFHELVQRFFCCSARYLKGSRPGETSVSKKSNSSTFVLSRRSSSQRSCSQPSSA

[11] = target: T3, Oxytocin receptor; assay: Inhibitory activity against human Oxytocin induced intracellular Calcium mobilization in human Oxytocin receptor transfected HEK293-EBNA cells; assay type: functional, cell-based
[12] = test system: Liver microsomes; assay: Stability of compound in presence of human liver microsomes; assay type: ADME, Microsome; summary of the method: as §1
[13] = target: Cytochrome P450 2C9 (Homo sapiens, UniProt P11712); assay: Inhibitory activity against cytochrome P450 2C9 isoform
[14] = target: T5, Oxytocin receptor (Rattus norvegicus) (UniProt P70536); assay: Inhibition of oxytocin-induced uterine contractions in nonpregnant rats administered at 10 mg/kg, iv; assay type: functional, organism-based; set-up: dose 10 mg/kg
T5 sequence (whole entry): T4 sequence (P70536 whole entry)
Summary of the method: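 Anaesthetized nonpregnant rats; compound given as a solution by iv infusion in NP3S, PEG/saline or saline. Uterine intraluminal pressure AUC is read relative to the third OT injection. Inhibition is taken versus vehicle values at 5 min after OT administration.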

[15] = target: Cytochrome P450 2C19 (Homo sapiens, UniProt P33261); assay: Inhibitory activity against cytochrome P450 2C19 isoform; assay type: ADME
Summary of the method: (§2)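 Baculovirus/insect-cell-expressed CYP isoforms are incubated with a specific fluorogenic substrate and several compound concentrations in 1% DMSO. Fluorescence of the product after a defined reaction time gives % inhibition at each concentration and the IC50.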

[16] = Oral bioavailability in rat; assay type: ADME, organism-based; conditions: in vivo
[17] = target: Vasopressin V2 receptor (Homo sapiens, UniProt P30518); assay: Displacement of [125I]LVA antagonist from human vasopressin 2 receptor expressed in HEK293-EBNA cells; assay type: cell-based
[18] = target: T5, Oxytocin receptor (Rattus norvegicus); assay: Inhibition of oxytocin-induced uterine contractions in nonpregnant rats administered at 30 mg/kg, po; assay type: functional, organism-based; set-up: dose 30 mg/kg
Summary of the method: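 Anaesthetized nonpregnant rats dosed orally by esophagus cannulation with a solution in NP3S, PEG/saline or saline. Uterine intraluminal pressure AUC is read versus vehicle. The value is the maximum inhibition within a 3 h interval after OT administration.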

[19] = Inhibitory activity against cytochrome P450; assay type: ADME
Summary of the method: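 Baculovirus/insect-cell expressed CYP isoforms incubated with compound at several concentrations in 1% DMSO plus isoform-specific fluorogenic substrate; fluorescence after a fixed reaction time used to compute % inhibition and IC50.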

[20] = target: T5, Oxytocin receptor (Rattus norvegicus); assay: In vivo efficacy against oxytocin-induced uterine contractions in nonpregnant rats administered iv; assay type: functional, organism-based
Summary of the method: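 Anaesthetized nonpregnant rats; compound given as a solution by iv infusion in NP3S, PEG/saline or saline. Contractions read as AUC of intraluminal uterine pressure over 35 min, relative to the third OT injection, and expressed as % inhibition versus a vehicle group. ED50 is taken from a dose-response curve of peak inhibition values.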

[21] = test system: Rattus norvegicus; assay: Inhibition of spontaneous uterine contraction in late-term pregnant rats at 30 mg/kg, po
[22] = target: Cytochrome P450 3A4 (Homo sapiens, UniProt P08684); assay: Inhibitory activity against cytochrome P450 3A4 isoform; assay type: ADME; summary of the method: as §2
Sequence of Cytochrome P450 3A4 (P08684 whole entry, canonical isoform): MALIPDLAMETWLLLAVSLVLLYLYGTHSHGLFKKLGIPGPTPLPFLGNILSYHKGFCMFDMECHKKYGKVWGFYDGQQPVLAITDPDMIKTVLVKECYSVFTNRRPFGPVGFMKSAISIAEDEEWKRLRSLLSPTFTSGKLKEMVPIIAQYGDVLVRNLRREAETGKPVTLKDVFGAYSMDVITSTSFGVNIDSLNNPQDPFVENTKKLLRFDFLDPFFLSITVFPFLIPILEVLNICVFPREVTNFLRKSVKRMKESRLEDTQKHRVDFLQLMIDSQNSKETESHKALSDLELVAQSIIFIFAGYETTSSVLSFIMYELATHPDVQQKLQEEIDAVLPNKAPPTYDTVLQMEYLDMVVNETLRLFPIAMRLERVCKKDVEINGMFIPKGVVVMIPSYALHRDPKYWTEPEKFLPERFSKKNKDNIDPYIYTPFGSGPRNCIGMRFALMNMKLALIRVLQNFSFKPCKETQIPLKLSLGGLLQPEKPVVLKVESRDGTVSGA

Sequence of Cytochrome P450 2C9 (P11712 whole entry, canonical isoform): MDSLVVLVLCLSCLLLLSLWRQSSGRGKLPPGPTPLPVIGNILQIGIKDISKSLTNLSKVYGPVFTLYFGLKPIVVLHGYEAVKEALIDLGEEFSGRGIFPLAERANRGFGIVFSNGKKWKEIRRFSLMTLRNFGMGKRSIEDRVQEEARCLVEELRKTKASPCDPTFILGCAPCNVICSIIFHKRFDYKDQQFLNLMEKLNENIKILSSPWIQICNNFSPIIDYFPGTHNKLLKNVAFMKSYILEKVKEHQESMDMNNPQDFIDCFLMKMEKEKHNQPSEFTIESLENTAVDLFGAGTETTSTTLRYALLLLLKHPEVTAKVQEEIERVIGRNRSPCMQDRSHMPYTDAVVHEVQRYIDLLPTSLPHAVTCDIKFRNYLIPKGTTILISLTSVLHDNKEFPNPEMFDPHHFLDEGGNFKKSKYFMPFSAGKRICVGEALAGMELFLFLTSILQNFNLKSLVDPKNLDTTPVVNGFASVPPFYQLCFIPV
Sequence of Cytochrome P450 2C19 (P33261 whole entry, canonical isoform): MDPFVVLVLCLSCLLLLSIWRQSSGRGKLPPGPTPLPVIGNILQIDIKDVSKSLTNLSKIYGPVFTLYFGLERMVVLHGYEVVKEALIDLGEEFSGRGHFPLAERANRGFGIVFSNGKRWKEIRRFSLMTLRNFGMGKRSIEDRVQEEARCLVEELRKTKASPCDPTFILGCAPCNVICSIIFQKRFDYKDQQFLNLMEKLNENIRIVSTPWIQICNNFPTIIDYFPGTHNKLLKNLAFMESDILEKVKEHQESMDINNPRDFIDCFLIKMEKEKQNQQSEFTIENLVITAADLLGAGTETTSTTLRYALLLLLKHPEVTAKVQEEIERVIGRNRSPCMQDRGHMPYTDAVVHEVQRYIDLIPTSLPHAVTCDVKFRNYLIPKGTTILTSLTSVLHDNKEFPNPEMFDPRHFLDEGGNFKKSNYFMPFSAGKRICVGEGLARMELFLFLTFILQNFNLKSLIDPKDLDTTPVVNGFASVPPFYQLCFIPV
Sequence of Vasopressin V2 receptor (P30518 whole entry): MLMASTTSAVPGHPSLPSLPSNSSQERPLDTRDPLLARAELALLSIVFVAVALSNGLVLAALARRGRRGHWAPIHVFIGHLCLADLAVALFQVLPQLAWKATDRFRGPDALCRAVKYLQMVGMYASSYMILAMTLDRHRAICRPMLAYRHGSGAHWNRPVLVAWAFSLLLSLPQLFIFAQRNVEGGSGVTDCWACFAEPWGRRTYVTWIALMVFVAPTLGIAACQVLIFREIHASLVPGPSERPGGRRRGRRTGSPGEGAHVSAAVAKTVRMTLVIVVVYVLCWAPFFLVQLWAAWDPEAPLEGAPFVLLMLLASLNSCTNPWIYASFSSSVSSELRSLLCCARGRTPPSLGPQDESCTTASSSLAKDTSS

Compound	inhibition [1] [%]	inhibition [2] [%]	Ki [3] [nM]	Ki [4] [nM]	Ratio Ki [6]	Ki [10] [nM]	further results
Cc1ccc(N(CC(=O)N/N=C/c2ccccc2Cl)S(=O)(=O)c2ccccc2)cc1	< 50	< 50	–	–	–	–	–
Cc1ccc(N(CC(=O)N/N=C/c2ccccc2F)S(=O)(=O)c2ccccc2)cc1	< 50	< 50	–	–	–	–	–
CCOc1ccc(S(=O)(=O)N(CC(=O)N/N=C2\C(=O)Nc3ccncc32)c2ccc(Cl)cc2)cc1	–	–	64	3610	56	–	pKa [5]: 4.4
O=C(CCc1ccc(S(=O)(=O)N(CC(=O)N/N=C2\C(=O)Nc3ccccc32)c2ccc(Cl)cc2)cc1)NCCCO	–	–	0.9	94	102	–	solubility [7]: < 1 µg/mL; solubility [8]: < 1 µg/mL
COCCOCCOc1ccc(S(=O)(=O)N(CC(=O)N/N=C2\C(=O)Nc3ccccc32)c2ccc(Cl)cc2)cc1	–	–	3	511	176	12	metabolised [9]: 89%; solubility [7]: < 1 µg/mL; IC50 [11]: 7 nM; MET [12]: 79%; solubility [8]: < 1 µg/mL; IC50 [13]: 330 nM; inhibition [14]: 23.3%
O=C(CN(c1ccc(Cl)cc1)S(=O)(=O)c1ccccc1)Nc1ccccc1	< 50	< 50	–	–	–	–	–
CCN(CC)C(=O)CN(c1ccc(OC)cc1)S(=O)(=O)c1ccccc1	< 50	< 50	–	–	–	–	–
O=C(CN(c1ccc(Cl)cc1)S(=O)(=O)c1ccc(CCCO)cc1)N/N=C1\C(=O)Nc2ccccc21	–	–	4.1	615	150	–	metabolised [9]: 31%; solubility [7]: < 1 µg/mL; IC50 [11]: 32 nM; MET [12]: 34%; IC50 [15]: 50 nM; solubility [8]: < 1 µg/mL; IC50 [13]: 345 nM
CCOc1ccc(S(=O)(=O)N(CC(=O)NN=C2C(=O)Nc3ccccc32)c2ccc(C)cc2)cc1	–	–	14	1410	–	25	solubility [7]: < 1 µg/mL; bioavailability [16]: 6%; Ki [17]: 2500 nM; IC50 [11]: 30 nM; solubility [8]: < 1 µg/mL
O=C(CN(c1ccc(Cl)cc1)S(=O)(=O)c1ccc(OCCN2CCOCC2)cc1)N/N=C1\C(=O)Nc2ccccc21	–	–	0.9	133	148	8	inhibition [18]: 30%; metabolised [9]: 21%; IC50 [19]: > 1000 nM; MET [12]: 57%; ED50 [20]: 9.4 mg/kg; inhibition [14]: 43%
Cc1ccc(N(CC(=O)Nc2cccc(Cl)c2C)S(C)(=O)=O)cc1	< 50	< 50	–	–	–	–	–
COc1ccc(N(CC(=O)Nc2cccc(Cl)c2C)S(=O)(=O)c2ccccc2)cc1Cl	< 50	< 50	–	–	–	–	–
CCOc1ccc(S(=O)(=O)N(CC(=O)NN)c2ccc(C)cc2)cc1	< 50	< 50	–	–	–	–	–
Cl.O=C(CN(c1ccc(Cl)cc1)S(=O)(=O)c1ccc(OCCN2CCOCC2)cc1)/N=N/c1c(O)[nH]c2ccccc12	–	–	–	–	–	–	solubility [7]: 2.5 µg/mL; solubility [8]: 127 µg/mL
O=C(CN(CCc1ccccc1)S(=O)(=O)c1ccccc1)N1CCc2ccccc2C1	< 50	< 50	–	–	–	–	–
CN(C)CCCOc1ccc(S(=O)(=O)N(CC(=O)N/N=C2\C(=O)NC(=O)c3ccccc32)c2ccc(Cl)cc2)cc1	–	–	1.6	730	456	2.7	metabolised [9]: 89%; solubility [7]: 2 µg/mL (≈ 3.34 µM); IC50 [19]: > 1000 nM; IC50 [11]: 15 nM; MET [12]: 91%; solubility [8]: 580 µg/mL (≈ 970 µM); inhibition [14]: 39.8%
CCOc1ccc(S(=O)(=O)N(CC(=O)N/N=C2\C(=O)Nc3ccccc32)c2ccc(C)cc2)cc1	–	–	–	–	100	–	ED50 [20]: 10 mg/kg; inhibition [14]: 49.9%
CN(C)CCCOc1ccc(S(=O)(=O)N(CC(=O)N/N=C2\C(=O)Nc3ccncc32)c2ccc(Cl)cc2)cc1	–	–	115	618	5	140	metabolised [9]: 41%; IC50 [19]: > 1000 nM; IC50 [11]: 840 nM; MET [12]: 20%; inhibition [14]: 23.8%
CN(C)CCCOc1ccc(S(=O)(=O)N(CC(=O)N/N=C2\C(=O)Nc3ccccc32)c2ccc(Cl)cc2)cc1	–	–	1.1	65	59	4.6	inhibition [18]: 22%; metabolised [9]: 26%; IC50 [19]: > 1000 nM; IC50 [11]: 14 nM; MET [12]: 0%; ED50 [20]: 7.5 mg/kg; inhibition [14]: 67.4%
COc1ccccc1/C=N/NC(=O)CN(c1ccc(C)cc1)S(=O)(=O)c1ccccc1	< 50	< 50	–	–	–	–	–
CN(C)CCCNC(=O)CCc1ccc(S(=O)(=O)N(CC(=O)N/N=C2\C(=O)Nc3ccccc32)c2ccc(Cl)cc2)cc1	–	–	0.65	42	65	0.67	inhibition [18]: 35%; metabolised [9]: 0%; IC50 [19]: > 1000 nM; MET [12]: 18%; inhibition in vivo at 30 mg/kg [21]: 29.3%; ED50 [20]: 1.4 mg/kg; inhibition [14]: 72%
CCOc1ccc(S(=O)(=O)N(CC(=O)OC)c2ccc(C)cc2)cc1	< 50	< 50	–	–	–	–	–
O=C(CN(c1ccc(Cl)cc1)S(=O)(=O)c1ccc(NCCN2CCOCC2)cc1)N/N=C1\C(=O)Nc2ccccc21	–	–	7	582	84	25	metabolised [9]: 40%; MET [12]: 73%; IC50 [22]: 310 nM
CN(C)CCOc1ccc(S(=O)(=O)N(CC(=O)N/N=C2\C(=O)Nc3ccccc32)c2ccc(Cl)cc2)cc1	–	–	2.1	176	84	15	IC50 [11]: 59 nM
COCCOc1ccc(S(=O)(=O)N(CC(=O)N/N=C2\C(=O)Nc3ccccc32)c2ccc(Cl)cc2)cc1	–	–	7	1180	171	33	solubility [7]: < 1 µg/mL; solubility [8]: < 1 µg/mL
CC(C)CCN(CC(=O)N1CCc2ccccc2C1)S(=O)(=O)c1ccccc1	< 50	< 50	–	–	–	–	–
CCOc1ccc(C[C@H]2NC(=O)CCSSC[C@@H](C(=O)N3CCC[C@H]3C(=O)N[C@@H](CCCN)C(=O)NCC(N)=O)NC(=O)[C@H](CC(N)=O)NC(=O)[C@H]([C@@H](C)O)NC(=O)[C@H]([C@@H](C)CC)NC2=O)cc1 [ATOSIBAN] ([Mpa][dY](Et)ITNCP[Orn]G-NH2; disulfide 1-6)	–	–	27	0.63	–	76	IC50 [11]: 59 nM
